Assays:
Format in all cases: functional
Hs-578T = experiment: Cytotoxicity against human Hs578T cells after 48 hrs by SRB assay
Summary of the method: (§1)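 NCI five-dose screen: cells preincubated 24 h at 37 °C, 5% CO₂, with time-zero plates TCA-fixed. Five 10-fold dilutions (0.01–100) were added and cells incubated for 48 h, then fixed in 10% TCA for 60 min at 4 °C. Staining used 0.4% SRB in 1% acetic acid, solubilised in 10 mM Tris, with A515 read. GI₅₀, TGI and LC₅₀ were derived from Tz, control and test absorbances.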

MDA-MB-231 = experiment: Cytotoxicity against human MDA-MB-231 cells after 48 hrs by SRB assay; settings: MDA-MB-231, 48 h
Summary of the method: (§2)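 NCI 60-line five-dose screen. Cells were preincubated 24 h at 37 °C under 5% CO2 and 100% humidity, and time-zero plates were TCA-fixed when compound was added. Five 10-fold concentrations (0.01–100) were tested for 48 h. Cells were fixed with cold TCA (final 10%, 60 min, 4 °C), stained with 0.4% SRB for 10 min, and read at 515 nm. GI50, TGI and LC50 came from growth-percentage formulas, with out-of-range values given as > or <.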

UO-31 = experiment: Cytotoxicity against human UO31 cells after 48 hrs by SRB assay; settings: UO-31, 48 h
Summary of the method: (§3)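 NCI 60-line five-dose screen: cells plated, held 24 h at 37 °C, 5% CO₂ before treatment, with a TCA-fixed time-zero plate. Five final concentrations (0.01–100 µM, 10-fold dilutions) for 48 h. Cells fixed with cold TCA (10% final) and stained with 0.4% SRB in 1% acetic acid. Dye dissolved in 10 mM Tris and read at 515 nm. GI₅₀, TGI and LC₅₀ taken from percent-growth curves.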

A498 = experiment: Cytotoxicity against human A498 cells after 48 hrs by SRB assay; settings: A498, 48 h; summary of the method: as §2
OVCAR-4 = experiment: Cytotoxicity against human OVCAR4 cells after 48 hrs by SRB assay; settings: OVCAR-4, 48 h; summary of the method: as §2
UACC-62 = experiment: Cytotoxicity against human UACC62 cells after 48 hrs by SRB assay; settings: UACC-62, 48 h; summary of the method: as §3
UACC-257 = experiment: Cytotoxicity against human UACC257 cells after 48 hrs by SRB assay; settings: UACC-257, 48 h; summary of the method: as §3
SK-MEL-28 = experiment: Cytotoxicity against human SK-MEL-28 cells after 48 hrs by SRB assay; settings: SK-MEL-28, 48 h; summary of the method: as §2
MDA-MB-435 = experiment: Cytotoxicity against human MDA-MB-435 cells after 48 hrs by SRB assay; settings: MDA-MB-435, 48 h; summary of the method: as §2
SF-295 = experiment: Cytotoxicity against human SF295 cells after 48 hrs by SRB assay; settings: SF-295, 48 h; summary of the method: as §2
SF-539 = experiment: Cytotoxicity against human SF539 cells after 48 hrs by SRB assay; settings: SF-539, 48 h; summary of the method: as §2
KM12 = experiment: Cytotoxicity against human KM12 cells after 48 hrs by SRB assay; settings: KM12, 48 h; summary of the method: as §2
HT-29 = experiment: Cytotoxicity against human HT-29 cells after 48 hrs by SRB assay; settings: HT-29, 48 h; summary of the method: as §2
NCI-H522 = experiment: Cytotoxicity against human NCI-H522 cells after 48 hrs by SRB assay; settings: NCI-H522, 48 h; summary of the method: as §2
NCI-H322M = experiment: Cytotoxicity against human NCI-H322M cells after 48 hrs by SRB assay; summary of the method: as §2
A549 = experiment: Cytotoxicity against human A549 cells after 48 hrs by SRB assay; settings: A549, 48 h; summary of the method: as §2
HL-60(TB) = experiment: Cytotoxicity against human HL-60(TB) cells after 48 hrs by SRB assay; settings: HL-60, 48 h; summary of the method: as §1
[1] = read-out: LC50 (the source's name)
[2] = read-out: pLC50 (the source's name) (converted)

In the case of `O=C(CCc1nnc2sc(-c3ccc(Cl)cc3Cl)nn12)c1nc2ccccc2[nH]1`, the GI50 (Hs-578T; read-out: GI50) was 478 nM, the CC50 (Hs-578T; [1]) was > 100000 nM and the GI50 (Hs-578T; read-out: pGI50 (converted)) was 479 nM. For the same molecule, the CC50 (Hs-578T; [2]) was > 100000 nM, the GI50 (MDA-MB-231; read-out: GI50) was 1000 nM and the LC50 (MDA-MB-231; read-out: LC50) was 5870 nM. For the same molecule, the TGI (MDA-MB-231; read-out: TGI) was 2420 nM, the GI50 (MDA-MB-231; read-out: pGI50 (converted)) was 1000 nM and the LC50 (MDA-MB-231; read-out: pLC50 (converted)) was 5890 nM. It also gave a TGI (MDA-MB-231; read-out: pTGI (converted)) of 2400 nM, a GI50 (UO-31; read-out: GI50) of 576 nM and an LC50 (UO-31; read-out: LC50) of 4630 nM. The TGI (UO-31; read-out: TGI) was 2020 nM, the GI50 (UO-31; read-out: pGI50 (converted)) was 575 nM and the LC50 (UO-31; read-out: pLC50 (converted)) was 4680 nM. It also gave a TGI (UO-31; read-out: pTGI (converted)) of 2040 nM, a GI50 (A498; read-out: GI50) of 1100 nM and an LC50 (concentration giving 50% net cell kill) (A498; read-out: LC50) of 4890 nM. The TGI (A498; read-out: TGI) was 2320 nM, the GI50 (A498; read-out: pGI50 (converted)) was 1100 nM and the LC50 (concentration giving 50% net cell kill) (A498; read-out: pLC50 (converted)) was 4900 nM. The TGI (A498; read-out: pTGI (converted)) was 2340 nM, the GI50 (OVCAR-4; read-out: GI50) was 971 nM and the CC50 (OVCAR-4; [1]) was 8040 nM. For the same molecule, the TGI (OVCAR-4; read-out: TGI) was 2820 nM, the GI50 (OVCAR-4; read-out: pGI50 (converted)) was 977 nM and the CC50 (OVCAR-4; [2]) was 8130 nM. The TGI (OVCAR-4; read-out: pTGI (converted)) was 2820 nM, the GI50 (UACC-62; read-out: GI50) was 1060 nM and the LC50 (concentration giving 50% net cell kill) (UACC-62; read-out: LC50) was 5610 nM. It also gave a TGI (UACC-62; read-out: TGI) of 2440 nM, a GI50 (UACC-62; read-out: pGI50 (converted)) of 1070 nM and an LC50 (concentration giving 50% net cell kill) (UACC-62; read-out: pLC50 (converted)) of 5620 nM. It also gave a TGI (UACC-62; read-out: pTGI (converted)) of 2450 nM, a GI50 (UACC-257; read-out: GI50) of 2100 nM and an LC50 (UACC-257; read-out: LC50) of 22500 nM. The TGI (UACC-257; read-out: TGI) was 5010 nM, the GI50 (UACC-257; read-out: pGI50 (converted)) was 2090 nM and the LC50 (UACC-257; read-out: pLC50 (converted)) was 22400 nM. For the same molecule, the TGI (UACC-257; read-out: pTGI (converted)) was 5010 nM, the GI50 (SK-MEL-28; read-out: GI50) was 474 nM and the CC50 (SK-MEL-28; [1]) was 4240 nM. The TGI (SK-MEL-28; read-out: TGI) was 1670 nM, the GI50 (SK-MEL-28; read-out: pGI50 (converted)) was 479 nM and the CC50 (SK-MEL-28; [2]) was 4270 nM. For the same molecule, the TGI (SK-MEL-28; read-out: pTGI (converted)) was 1660 nM, the GI50 (MDA-MB-435; read-out: GI50) was 265 nM and the TGI (MDA-MB-435; read-out: TGI) was 842 nM. For the same molecule, the GI50 (MDA-MB-435; read-out: pGI50 (converted)) was 263 nM, the TGI (MDA-MB-435; read-out: pTGI (converted)) was 851 nM and the GI50 (SF-295; read-out: GI50) was 1030 nM. For the same molecule, the TGI (SF-295; read-out: TGI) was 2730 nM, the GI50 (SF-295; read-out: pGI50 (converted)) was 1020 nM and the TGI (SF-295; read-out: pTGI (converted)) was 2750 nM. The GI50 (SF-539; read-out: GI50) was 2170 nM, the CC50 (SF-539; [1]) was 22800 nM and the TGI (SF-539; read-out: TGI) was 4860 nM. It also gave a GI50 (SF-539; read-out: pGI50 (converted)) of 2190 nM, a CC50 (SF-539; [2]) of 22900 nM and a TGI (SF-539; read-out: pTGI (converted)) of 4900 nM. The GI50 (KM12; read-out: GI50) was 1160 nM, the CC50 (KM12; [1]) was 7700 nM and the TGI (KM12; read-out: TGI) was 2990 nM. For the same molecule, the GI50 (KM12; read-out: pGI50 (converted)) was 1150 nM, the CC50 (KM12; [2]) was 7760 nM and the TGI (KM12; read-out: pTGI (converted)) was 3020 nM. For the same molecule, the GI50 (HT-29; read-out: GI50) was 362 nM, the CC50 (HT-29; [1]) was > 100000 nM and the TGI (HT-29; read-out: TGI) was 1810 nM. For the same molecule, the GI50 (HT-29; read-out: pGI50 (converted)) was 363 nM, the CC50 (HT-29; [2]) was > 100000 nM and the TGI (HT-29; read-out: pTGI (converted)) was 1820 nM. It also gave a GI50 (NCI-H522; read-out: GI50) of 1280 nM, a CC50 (NCI-H522; [1]) of 6820 nM and a TGI (NCI-H522; read-out: TGI) of 2960 nM. For the same molecule, the GI50 (NCI-H522; read-out: pGI50 (converted)) was 1290 nM, the CC50 (NCI-H522; [2]) was 6760 nM and the TGI (NCI-H522; read-out: pTGI (converted)) was 2950 nM. For the same molecule, the GI50 (NCI-H322M; read-out: GI50) was 1760 nM, the CC50 (NCI-H322M; [1]) was 7940 nM and the TGI (NCI-H322M; read-out: TGI) was 3740 nM. It also gave a GI50 (NCI-H322M; read-out: pGI50 (converted)) of 1780 nM, a CC50 (NCI-H322M; [2]) of 7940 nM and a TGI (NCI-H322M; read-out: pTGI (converted)) of 3720 nM. For the same molecule, the GI50 (A549; read-out: GI50) was 2070 nM, the CC50 (A549; [1]) was > 100000 nM and the TGI (A549; read-out: TGI) was 5630 nM. For the same molecule, the GI50 (A549; read-out: pGI50 (converted)) was 2090 nM, the CC50 (A549; [2]) was > 100000 nM and the TGI (A549; read-out: pTGI (converted)) was 5620 nM. The GI50 (HL-60(TB); read-out: GI50) was 862 nM, the CC50 (HL-60(TB); [1]) was > 100000 nM and the TGI (HL-60(TB); read-out: TGI) was 5930 nM. The GI50 (HL-60(TB); read-out: pGI50 (converted)) was 871 nM, the CC50 (HL-60(TB); [2]) was > 100000 nM and the TGI (HL-60(TB); read-out: pTGI (converted)) was 5890 nM.
